According to paper PMC3983365 (Journal of medicinal chemistry, 2014):

How the values were obtained:
[1] = system: scanMAX 402 kinase panel; assay: scanMAX kinase screen; type: binding; details: at 10 μM
In short: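 Competition binding: DNA-tagged kinases (T7 phage in BL21-derived E. coli lysates, or HEK-293-expressed) mixed with biotinylated-ligand streptavidin magnetic beads and test compound (10 μM; 40× DMSO stocks) in SeaBlock/0.17× PBS/Tween 20/6 mM DTT, 1 h RT. Beads washed, eluted 30 min with 0.5 μM free ligand; bound kinase by qPCR. S-score: kinases bound divided by distinct non-mutant kinases tested.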

[2] = target: c-Met (Homo sapiens, UniProt P08581); assay: scanMAX kinase screen, c-Met; type: binding; details: at 10 μM
In short: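 Kinase-tagged T7 phage (BL21-derived E. coli host) or HEK-293-made DNA-tagged kinase competed against an immobilised active-site ligand on streptavidin magnetic beads, with test compound at 10 μM (from 40× DMSO stock). Run in SeaBlock/PBS/Tween/DTT binding buffer for 1 h at room temperature. Beads then washed and eluted with 0.5 μM non-biotinylated ligand; kinase in eluate quantified by qPCR.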

[3] = system: PARP; assay: PARP cleavage by Western blot in SKBr3; type: cell-based; details: Homo sapiens, SK-BR-3, read-out: cPARP (PARP cleavage)
In short: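 SK-BR-3 cells grown in DME/F12 with 10% FBS, 1% L-glutamine and penicillin/streptomycin to 60–70% confluence, then exposed to test compound or DMSO vehicle. Lysed in 50 mM Tris pH 7.4, 150 mM NaCl, 1% NP-40; protein by BCA. 10–50 μg lysate run on SDS–PAGE, blotted to nitrocellulose, probed with rabbit anti-PARP p85 fragment (1:500), then peroxidase secondary (1:3000).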

[4] = target: Hsp90; assay: Hsp90 binding assay; details: read-out: Hsp90 binding; binding to SKBr3 cell extracts; competition with GM-Cy3B
[5] = LC/MS–MS analyses of cellular extracts; type: in vitro ADME; details: after 10 min of incubation; data not shown
[6] = Aqueous solubility; type: physicochemical
[7] = target: Hsp70; details: read-out: Kd for Hsp70; cited from earlier work

c-Met, sequence (P08581 25-1390): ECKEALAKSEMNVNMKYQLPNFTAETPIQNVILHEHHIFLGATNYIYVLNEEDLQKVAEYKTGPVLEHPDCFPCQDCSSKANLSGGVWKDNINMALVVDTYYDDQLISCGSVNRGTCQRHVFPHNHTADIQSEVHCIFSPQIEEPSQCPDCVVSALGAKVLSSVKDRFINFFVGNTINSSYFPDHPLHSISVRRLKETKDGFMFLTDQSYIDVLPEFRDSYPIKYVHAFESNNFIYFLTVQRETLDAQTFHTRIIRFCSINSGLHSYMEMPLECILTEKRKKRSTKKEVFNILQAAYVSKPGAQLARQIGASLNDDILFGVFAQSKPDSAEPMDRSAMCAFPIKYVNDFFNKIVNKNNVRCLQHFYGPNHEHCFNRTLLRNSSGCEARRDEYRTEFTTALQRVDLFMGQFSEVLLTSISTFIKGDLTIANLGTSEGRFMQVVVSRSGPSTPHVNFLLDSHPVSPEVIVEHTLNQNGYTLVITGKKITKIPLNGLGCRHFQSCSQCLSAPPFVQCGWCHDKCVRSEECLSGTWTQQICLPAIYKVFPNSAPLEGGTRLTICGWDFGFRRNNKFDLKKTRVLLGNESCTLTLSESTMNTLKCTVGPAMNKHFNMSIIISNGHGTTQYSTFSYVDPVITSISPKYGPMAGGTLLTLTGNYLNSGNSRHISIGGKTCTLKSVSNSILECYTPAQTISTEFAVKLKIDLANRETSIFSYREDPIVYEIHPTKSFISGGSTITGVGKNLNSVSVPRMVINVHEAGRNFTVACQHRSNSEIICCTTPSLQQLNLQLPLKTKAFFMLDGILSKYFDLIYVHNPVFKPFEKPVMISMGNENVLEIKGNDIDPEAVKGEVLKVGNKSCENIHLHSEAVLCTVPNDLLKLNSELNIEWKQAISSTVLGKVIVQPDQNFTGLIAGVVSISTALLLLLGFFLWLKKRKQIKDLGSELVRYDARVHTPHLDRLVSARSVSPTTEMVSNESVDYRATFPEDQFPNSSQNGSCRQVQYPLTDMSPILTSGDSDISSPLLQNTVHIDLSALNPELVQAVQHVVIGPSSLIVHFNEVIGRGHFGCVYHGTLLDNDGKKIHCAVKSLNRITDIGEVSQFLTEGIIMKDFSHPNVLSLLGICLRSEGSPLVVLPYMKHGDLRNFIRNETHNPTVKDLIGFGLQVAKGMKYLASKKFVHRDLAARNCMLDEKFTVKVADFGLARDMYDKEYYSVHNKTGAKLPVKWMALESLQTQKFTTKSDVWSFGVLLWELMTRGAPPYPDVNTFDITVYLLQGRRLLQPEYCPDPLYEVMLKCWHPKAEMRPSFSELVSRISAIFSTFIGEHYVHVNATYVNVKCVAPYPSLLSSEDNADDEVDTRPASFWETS

IC50 [4] | Structure (SMILES) | further results
> 500 µM | C=CC(=O)Nc1cc(N)nc(Sc2c(OC)nc(N3CCN(C)CC3)nc2OC)n1 [17a, N-(6-Amino-2-((4,6-dimethoxy-2-(4-methylpiperazin-1-yl)-pyrimidin-5-yl)thio)pyrimidin-4-yl)acrylamide] | activity against the scanMAX 402 kinase panel [1]: inert; kinase hit in scanMAX screen [2]: potential low-affinity kinase hit; EC50 [3]: 2 µM
 | O=c1c(O)c(-c2cc(O)c(O)c(O)c2)oc2cc(O)cc(O)c12 [compound 4, myricetin, reference compound] | stability in the cells (agent detected in cellular extracts) [5]: virtually undetectable; EC50 [3]: > 100 µM
> 500 µM | C=CC(=O)Nc1cc(N)nc(Sc2c(OC)nc(N3CCN(C)CC3)nc2OCCOCCOCCOCCO)n1 [45a] | 
> 500 µM | C=CC(=O)Nc1cc(N)nc(Sc2c(OC)nc(N3CCN(CCOCCOCCOCCO)CC3)nc2OC)n1 [44a] | 
> 500 µM | C=CC(=O)Nc1ccnc(Sc2c(OC)nc(N3CCCC3)nc2OC)n1 [27d, N-(2-((4,6-Dimethoxy-2-(pyrrolidin-1-yl)pyrimidin-5-yl)thio)-pyrimidin-4-yl)acrylamide] | aqueous solubility [6]: poor aqueous solubility
 | Nc1ncnc2c1ncn2[C@@H]1O[C@H](COP(=O)(O)OP(=O)(O)O)[C@@H](O)[C@H]1O [ADP] | Kd [7]: 0.11 to 0.5 µM
> 500 µM | C=CC(=O)Nc1ccnc(Sc2c(C)nc(N3CCN(C)CC3)nc2C)n1 [42a, N-(2-((4,6-Dimethyl-2-(4-methylpiperazin-1-yl)pyrimidin-5-yl)-thio)pyrimidin-4-yl)acrylamide] | EC50 [3]: 5 µM
> 500 µM | C=CC(=O)Nc1cc(N)nc(Sc2c(OCC)nc(N3CCCCC3)nc2OCC)n1 [20c, N-(6-Amino-2-((4,6-diethoxy-2-(piperidin-1-yl)pyrimidin-5-yl)-thio)pyrimidin-4-yl)acrylamide] | 
> 500 µM | C=CC(=O)Nc1cc(N)nc(Sc2c(OCC)nc(N3CCN(C)CC3)nc2OCC)n1 [20a, N-(6-Amino-2-((4,6-diethoxy-2-(4-methylpiperazin-1-yl)-pyrimidin-5-yl)thio)pyrimidin-4-yl)acrylamide] | 
 | N#Cc1ccc(COC[C@H]2O[C@@H](n3c(NCc4ccc(Cl)c(Cl)c4)nc4c(N)ncnc43)[C@H](O)[C@@H]2O)cc1 [compound 7, reference compound] | Kd [7]: 0.3 µM
> 500 µM | C=C(C)C(=O)Nc1ccnc(Sc2c(C)nc(N3CCN(C)CC3)nc2C)n1 [42c, N-(2-((4,6-Dimethyl-2-(4-methylpiperazin-1-yl)pyrimidin-5-yl)-thio)pyrimidin-4-yl)methacrylamide] | 
> 500 µM | C=CC(=O)Nc1cc(N)nc(Sc2c(OC)nc(N)nc2OC)n1 [compound 31, N-(6-Amino-2-((2-amino-4,6-dimethoxypyrimidin-5-yl)thio)-pyrimidin-4-yl)acrylamide] | 
> 500 µM | C=CC(=O)Nc1ccnc(Sc2c(OC)nc(N3CCN(C)CC3)nc2OC)n1 [27a, N-(2-((4,6-Dimethoxy-2-(4-methylpiperazin-1-yl)pyrimidin-5-yl)-thio)pyrimidin-4-yl)acrylamide] | 
> 500 µM | C=CC(=O)Nc1cccc(Sc2c(OC)nc(N3CCOCC3)nc2OC)c1 [compound 37, N-(3-((4,6-Dimethoxy-2-morpholinopyrimidin-5-yl)thio)phenyl)-acrylamide] | 
